Converted amounts (≈) assume the structure as drawn.
Assays:
Cryptococcus neoformans [1] = assay: Antifungal activity against Cryptococcus neoformans 5396 after 48 to 72 hrs by broth microdilution method; type: functional
Outline: (§1)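 CLSI M27-A3 broth microdilution. Isolates subcultured twice on SDA, 48 h at 35°C. Saline suspension adjusted to 70% transmittance at 530 nm, then diluted to 1-5 x10^3 cells/mL in RPMI with L-glutamine, 0.165 M MOPS, pH 7.0. Compounds in DMSO, tested at […]. 35°C for 48-72 h. MIC read visually as the lowest concentration giving an optically clear well.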

[2] = system: Cryptococcus gattii species complex; assay: Antifungal activity against Cryptococcus gattii L28/02 after 48 to 72 hrs by broth microdilution method; type: functional, Cryptococcus bacillisporus
Outline: (§2)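 CLSI M27-A3 broth microdilution in RPMI with L-glutamine, buffered to pH 7.0 with 0.165 M MOPS. Colonies grown twice on SDA, 48 h at 35°C. Inoculum set to 70% transmittance at 530 nm, then diluted to 1-5 x10^3 cells/mL. Test agents dissolved in DMSO, serially diluted, tested at 0.1 to 62.5 µM. Plates held at 35°C for 48-72 h. MIC is the lowest concentration giving an optically clear well, read visually against drug-free growth controls.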

Cryptococcus neoformans [3] = assay: Antifungal activity against Cryptococcus neoformans 27JF after 48 to 72 hrs by broth microdilution method; type: functional; outline: as §1
[4] = system: Cryptococcus gattii species complex; assay: Antifungal activity against Cryptococcus gattii L24/01 after 48 to 72 hrs by broth microdilution method; type: functional, Cryptococcus bacillisporus; outline: as §2
Cryptococcus neoformans [5] = assay: Antifungal activity against Cryptococcus neoformans WP after 48 to 72 hrs by broth microdilution method; type: functional; outline: as §1
[6] = Cytotoxicity against C57BL/6 mouse peritoneal macrophages assessed as cell viability measured after 48 hrs by MTT assay; type: cell-based; details: C57BL/6, Peritoneal macrophage cell
Outline: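 Thioglycollate-elicited peritoneal macrophages from male C57BL/6 mice, 6–8 weeks old, in RPMI with 10% FBS. Seeded 1 x 10^5 cells/well, pre-incubated 24 h at 37°C. Exposed 48 h at 37°C, 5% CO2, to eight nonserial dilutions from 100 to 0.0128 µM, with 0.5% DMSO control. MTT read-out, % inhibition versus DMSO control. IC50 reported as median with 95% CI. Triplicate, two independent experiments.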

[7] = system: Cryptococcus gattii species complex; assay: Antifungal activity against Cryptococcus gattii 1913ER after 48 to 72 hrs by broth microdilution method; type: functional, Cryptococcus bacillisporus; outline: as §2
Cryptococcus neoformans [8] = assay: Antifungal activity against Cryptococcus neoformans 96806 after 48 to 72 hrs by broth microdilution method; type: functional; outline: as §1
Vero = assay: Cytotoxicity against African green monkey Vero cells assessed as cell viability measured after 48 hrs by MTT assay; type: cell-based; details: Chlorocebus sabaeus
Outline: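 VERO cells in D-MEM with 5% FBS, used up to 20 passages. Seeded 1 x 10^4 cells/well, pre-incubated 24 h at 37°C. Exposed 48 h at 37°C, 5% CO2, to eight nonserial dilutions from 100 to 0.0128 µM, with 0.5% DMSO control. MTT reduction read-out, corrected for background and blank. IC50 reported as median with 95% CI. Triplicate, two independent experiments.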

[9] = Selectivity index, ratio of IC50 for African green monkey Vero cells to MIC for Cryptococcus neoformans ATCC 24067; type: toxicity, cell-based
[10] = system: Cryptococcus gattii species complex; assay: Ratio of compound MIC for Cryptococcus gattii 23/10993 in presence of amphotericin B to compound MIC for Cryptococcus gattii 23/10993 in absence of amphotericin B by checkerboard microtiter test; type: functional, Cryptococcus bacillisporus
Outline: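 Checkerboard microdilution: eight two-fold dilutions of test compound (0.11 to 15.6 µM) crossed with amphotericin B (0.025 to 3.9 µM, in DMSO) or fluconazole (0.48 to 62.5 µM, in water). Inoculum per CLSI M27-A3 in RPMI-MOPS pH 7.0, 1-5 x10^3 cells/mL. Growth 48 to 72 h. Effective MIC is the combination concentration giving complete inhibition. FICs derived from MICs in combination versus alone.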

[11] = system: Cryptococcus gattii species complex; assay: Antifungal activity against Cryptococcus gattii L27/01 after 48 to 72 hrs by broth microdilution method; type: functional, Cryptococcus bacillisporus; outline: as §2
Cryptococcus neoformans [12] = assay: Antifungal activity against Cryptococcus neoformans F10 after 48 to 72 hrs by broth microdilution method; type: functional; outline: as §1
Cryptococcus neoformans [13] = assay: Antifungal activity against Cryptococcus neoformans ATCC 28957 after 48 to 72 hrs by broth microdilution method; type: functional; outline: as §1
Cryptococcus neoformans [14] = assay: Antifungal activity against Cryptococcus neoformans ATCC 62066 after 48 to 72 hrs by broth microdilution method; type: functional
Cryptococcus neoformans [15] = assay: Antifungal activity against Cryptococcus neoformans LMM820 after 48 to 72 hrs by broth microdilution method; type: functional; outline: as §1
Cryptococcus neoformans [16] = assay: Antifungal activity against Cryptococcus neoformans CN31 after 48 to 72 hrs by broth microdilution method; type: functional; outline: as §1
[17] = system: Cryptococcus gattii species complex; assay: Antifungal activity against Cryptococcus gattii 135L/03 after 48 to 72 hrs by broth microdilution method; type: functional, Cryptococcus bacillisporus; outline: as §2
[18] = system: Cryptococcus gattii species complex; assay: Antifungal activity against Cryptococcus gattii 23/10993 after 48 to 72 hrs by broth microdilution method; type: functional, Cryptococcus bacillisporus; outline: as §2
Cryptococcus neoformans [19] = assay: Antifungal activity against Cryptococcus neoformans VM-MCMMPI after 48 to 72 hrs by broth microdilution method; type: functional; outline: as §1
Cryptococcus neoformans [20] = assay: Antifungal activity against Cryptococcus neoformans 28JF after 48 to 72 hrs by broth microdilution method; type: functional; outline: as §1
[21] = Selectivity index, ratio of IC50 for C57BL/6 mouse peritoneal macrophages to MIC for Cryptococcus neoformans ATCC 24067
Outline: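 SI = IC50/MIC. Thioglycollate-elicited peritoneal macrophages from C57BL/6 mice are seeded at 1 x 10^5/well. They are exposed for 48 h at 37°C to eight concentrations from 100 to 0.0128 µM. Viability read by MTT versus 0.5% DMSO control, triplicate in two experiments.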

[22] = system: Cryptococcus gattii species complex; assay: Antifungal activity against Cryptococcus gattii 547/OTTI-97-PI-10 after 48 to 72 hrs by broth microdilution method; type: functional, Cryptococcus bacillisporus; outline: as §2
Cryptococcus neoformans [23] = assay: Antifungal activity against Cryptococcus neoformans ATCC 24067 after 48 to 72 hrs by broth microdilution method; type: functional; outline: as §1
[24] = system: Cryptococcus gattii species complex; assay: Antifungal activity against Cryptococcus gattii 196L/03 after 48 to 72 hrs by broth microdilution method; type: functional, Cryptococcus bacillisporus; outline: as §2
[25] = system: Cryptococcus gattii species complex; assay: Antifungal activity against Cryptococcus gattii ICB181 after 48 to 72 hrs by broth microdilution method; type: functional, Cryptococcus bacillisporus; outline: as §2
[26] = system: Cryptococcus gattii species complex; assay: Antifungal activity against Cryptococcus gattii LMM818 after 48 to 72 hrs by broth microdilution method; type: functional, Cryptococcus bacillisporus; outline: as §2
[27] = system: Cryptococcus bacillisporus; assay: Antifungal activity against Cryptococcus gattii ATCC 32608 after 48 to 72 hrs by broth microdilution method; type: functional; outline: as §2

MIC (Cryptococcus neoformans [1]): 0.5 µM (≈ 0.146 µg/mL)
MIC [2]: 1.4 µM (≈ 0.408 µg/mL)
MIC (Cryptococcus neoformans [3]): 1.2 µM (≈ 0.35 µg/mL)
MIC [4]: 1.4 µM (≈ 0.408 µg/mL)
MIC (Cryptococcus neoformans [5]): 0.9 µM (≈ 0.262 µg/mL)
MIC [7]: 0.9 µM (≈ 0.262 µg/mL)
MIC (Cryptococcus neoformans [8]): 0.9 µM (≈ 0.262 µg/mL)
MIC [11]: 0.8 µM (≈ 0.233 µg/mL)
MIC (Cryptococcus neoformans [12]): 0.7 µM (≈ 0.204 µg/mL)
MIC (Cryptococcus neoformans [13]): 0.6 µM (≈ 0.175 µg/mL)
MIC (Cryptococcus neoformans [14]): 0.6 µM (≈ 0.175 µg/mL)
MIC (Cryptococcus neoformans [15]): 0.5 µM (≈ 0.146 µg/mL)
MIC (Cryptococcus neoformans [16]): 0.5 µM (≈ 0.146 µg/mL)
MIC [17]: 0.9 µM (≈ 0.262 µg/mL)
MIC [18]: 1.4 µM (≈ 0.408 µg/mL)
MIC (Cryptococcus neoformans [19]): 0.5 µM (≈ 0.146 µg/mL)
MIC (Cryptococcus neoformans [20]): 0.6 µM (≈ 0.175 µg/mL)
MIC [22]: 1.7 µM (≈ 0.495 µg/mL)
MIC (Cryptococcus neoformans [23]): 0.45 µM (≈ 0.131 µg/mL)
MIC [24]: 1.4 µM (≈ 0.408 µg/mL)
MIC [25]: 0.7 µM (≈ 0.204 µg/mL)
MIC [26]: 1.4 µM (≈ 0.408 µg/mL)
MIC [27]: 1.4 µM (≈ 0.408 µg/mL)
Structure (SMILES): COc1ccc(-c2csc(N/N=C(\C)CCO)n2)cc1
MFC (Cryptococcus neoformans [1]): 3.9 µM (≈ 1.14 µg/mL)
MFC [2]: 3.9 µM (≈ 1.14 µg/mL)
MFC (Cryptococcus neoformans [3]): 7.8 µM (≈ 2.27 µg/mL)
MFC [4]: 3.9 µM (≈ 1.14 µg/mL)
MFC (Cryptococcus neoformans [5]): 3.9 µM (≈ 1.14 µg/mL)
IC50 [6]: > 100 µM
MFC [7]: 1.9 µM (≈ 0.554 µg/mL)
MFC (Cryptococcus neoformans [8]): 3.9 µM (≈ 1.14 µg/mL)
IC50 (Vero): > 100 µM
selectivity ratio [9]: 111
fractional inhibitory concentration index (FICI) [10]: 3.51
MFC [11]: 1.9 µM (≈ 0.554 µg/mL)
MFC (Cryptococcus neoformans [12]): 3.9 µM (≈ 1.14 µg/mL)
MFC (Cryptococcus neoformans [13]): 3.9 µM (≈ 1.14 µg/mL)
MFC (Cryptococcus neoformans [14]): 15.6 µM (≈ 4.55 µg/mL)
MFC (Cryptococcus neoformans [15]): 3.9 µM (≈ 1.14 µg/mL)
MFC (Cryptococcus neoformans [16]): 7.8 µM (≈ 2.27 µg/mL)
MFC [17]: 3.9 µM (≈ 1.14 µg/mL)
MFC [18]: 3.9 µM (≈ 1.14 µg/mL)
MFC (Cryptococcus neoformans [19]): 3.9 µM (≈ 1.14 µg/mL)
MFC (Cryptococcus neoformans [20]): 3.9 µM (≈ 1.14 µg/mL)
Ratio [21]: 222
MFC [22]: 3.9 µM (≈ 1.14 µg/mL)
MFC [24]: 3.9 µM (≈ 1.14 µg/mL)
MFC [25]: 1.9 µM (≈ 0.554 µg/mL)
MFC [26]: 3.9 µM (≈ 1.14 µg/mL)
MFC [27]: 3.9 µM (≈ 1.14 µg/mL)
